This sample holds only a part of the variants without activity.
B1: tRNA (parent)
chain: GUUCCGUUGGCGUAAUGGUAACGCGUCUCCCUCCUAAGGAGAAGACUGCGGGUUCGAGUCCCGUACGGAACG

Variants of: B1
Assay: yeast fitness relative to wild type (ratio to wild type); higher = fitter; tRNA-Arg(CCU), competitive growth, 37 C, YPD
Procedure, shortened: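 Changes in genotype frequencies gave Darwinian fitness relative to wild type. Frequencies were read by 100-nucleotide paired-end sequencing of gene amplicons before and after pooled Saccharomyces cerevisiae strains, carrying tRNA-Arg(CCU) gene variants at the native locus, were competed in YPD at 37°C for 24 hours in six replicates. A genotype was kept only with ≥ 100 starting reads, and estimates < 0.5 were set to 0.5.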

Going from G10A C61U to G10A C61G, the yeast fitness falls from 0.744 to ≤ 0.5.

Going from G10A G44C to G10A G44A, the yeast fitness falls from 0.79 to 0.786.

Compared with G10A U16A C31A A42G A43G G68C, G10C C11U C27G A42G C55U is higher in yeast fitness: ≤ 0.5 for the first, 0.785 for the second.

G10C A14U A20U C31A C55G G56C and G10C A45U C60G C66G cannot be ordered by yeast fitness: ≤ 0.5 for the first, ≤ 0.5 for the second.

Compared with G10C C11U C30G G48A U54A, G10A U19A A40C A42C G68A A70C is lower in yeast fitness: 0.693 for the first, ≤ 0.5 for the second.

G10A G18A A36G U53A A70G and G10C C22G C30U C55U cannot be ordered by yeast fitness: ≤ 0.5 for the first, ≤ 0.5 for the second.

G10A U16A C24A G39C A43U C60U and G10C C24U U64C cannot be ordered by yeast fitness: ≤ 0.5 for the first, ≤ 0.5 for the second.

G10A U13C G18C A20U C30A and G10A U19A G44C U54G C55U cannot be ordered by yeast fitness: ≤ 0.5 for the first, ≤ 0.5 for the second.

G10C A14G C24A A70U and G10C A45U G48A C55A cannot be ordered by yeast fitness: ≤ 0.5 for the first, ≤ 0.5 for the second.

G10C C29A A40U C62G and G10C A36C A57C cannot be ordered by yeast fitness: ≤ 0.5 for the first, ≤ 0.5 for the second.

First: G10A U35G
Second: G10A U35A
The yeast fitness of the first is lower: ≤ 0.5 for the first, 0.62 for the second.

Going from G10A U35C to G10A G41A C60G A65G, the yeast fitness falls from 0.582 to 0.529.

First: G10A G18A C27G A37G G38A A57U
Second: G10A U47C C62U
The yeast fitness of the first is lower: ≤ 0.5 for the first, 0.566 for the second.

G10C C22U C30G A40C G50A C60G and G10C C22U A42U C60G cannot be ordered by yeast fitness: ≤ 0.5 for the first, ≤ 0.5 for the second.

Compared with G10A G58A A69U, G10C C29G A70C is lower in yeast fitness: 0.54 for the first, ≤ 0.5 for the second.

G10C A14U U19A C22U C60U G68C and G10A G23A U35G cannot be ordered by yeast fitness: ≤ 0.5 for the first, ≤ 0.5 for the second.

G10C A21C U26C C31A A42U and G10C C29A A37G U64C cannot be ordered by yeast fitness: ≤ 0.5 for the first, ≤ 0.5 for the second.

First: G10A G52A A57G C66U
Second: G10C A20G A21C C27A C49U U54A A70C
The yeast fitness of the first is lower: ≤ 0.5 for the first, 0.653 for the second.

G10C C30U C31A and G10C C24G C27U C33U G50C G68A cannot be ordered by yeast fitness: ≤ 0.5 for the first, ≤ 0.5 for the second.

First: G10A G56A
Second: G10C C11A G18C C24U C66U
The yeast fitness of the first is higher: 0.754 for the first, 0.529 for the second.

Going from G10C C24U C61G C66U A69U to G10C C11G C22A C30G U53A, the yeast fitness rises from ≤ 0.5 to 0.653.

Compared with G10A G51C G58U, G10C C24G C49G C55A is higher in yeast fitness: ≤ 0.5 for the first, 0.683 for the second.

G10A G12C C31U U53C A70C and G10C A45U C49G C60A cannot be ordered by yeast fitness: ≤ 0.5 for the first, ≤ 0.5 for the second.

Going from G10C A45G A65C A69C to G10C C24G C49U C66U, the yeast fitness falls from 0.571 to ≤ 0.5.

Going from G10C A14G C66U to G10A U35A A37G A43U A45C, the yeast fitness falls from 0.505 to ≤ 0.5.

G10A G17A A36G A40C A57C C62A and G10C A21G G56A cannot be ordered by yeast fitness: ≤ 0.5 for the first, ≤ 0.5 for the second.

Going from G10C A15U to G10C A21C C27A C34A C49G A65G, the yeast fitness falls from 0.691 to ≤ 0.5.

Compared with G10A U13C, G10C C11U C29G A42U is lower in yeast fitness: 0.658 for the first, ≤ 0.5 for the second.

G10C C29A A40U C55G and G10A U13C A21U cannot be ordered by yeast fitness: ≤ 0.5 for the first, ≤ 0.5 for the second.

Going from G10C C11G C22U C34G A69C to G10A G18A A36G, the yeast fitness falls from 0.589 to ≤ 0.5.

G10A U35A A57C and G10C A20G C24U G38C A57C G63C cannot be ordered by yeast fitness: ≤ 0.5 for the first, ≤ 0.5 for the second.

G10A U26A C27U C29A G48A C62A and G10A U54C C61G cannot be ordered by yeast fitness: ≤ 0.5 for the first, ≤ 0.5 for the second.

G10A U32G and G10C A14G U28C G39A A65U cannot be ordered by yeast fitness: ≤ 0.5 for the first, ≤ 0.5 for the second.

Compared with G10A U26A C27U C29A A65G G68C, G10C A14U U19A C22U C62U is lower in yeast fitness: 0.563 for the first, ≤ 0.5 for the second.

Going from G10A C62U A70U to G10A U16A G52A A65U, the yeast fitness falls from 0.531 to ≤ 0.5.

Compared with G10C C11U C29G C55U, G10A U35G A37U U47C A70G is lower in yeast fitness: 0.556 for the first, ≤ 0.5 for the second.

Compared with G10C C27G G38C G56A, G10A U13G A43U U53C is lower in yeast fitness: 0.526 for the first, ≤ 0.5 for the second.

G10A G18A A69C and G10A G44C G63C cannot be ordered by yeast fitness: ≤ 0.5 for the first, ≤ 0.5 for the second.

G10C A14U U19A C22U C66U and G10A U13G C27U C46G G67A cannot be ordered by yeast fitness: ≤ 0.5 for the first, ≤ 0.5 for the second.

First: G10C A70C
Second: G10C A15U C29G C46U G51C
The yeast fitness of the first is higher: 0.689 for the first, ≤ 0.5 for the second.

Compared with G10A U28C C61U C66G, G10A G48C is higher in yeast fitness: ≤ 0.5 for the first, 0.733 for the second.

G10C C11U C22G C27G C33G A42C and G10C A15C C46U cannot be ordered by yeast fitness: ≤ 0.5 for the first, ≤ 0.5 for the second.

G10A G25A U47C and G10C A14C A15C A43U cannot be ordered by yeast fitness: ≤ 0.5 for the first, ≤ 0.5 for the second.

First: G10A U16A U32C A65G
Second: G10C C11G C55G C62U
The yeast fitness of the first is lower: ≤ 0.5 for the first, 0.62 for the second.

G10A U16A C31A G52C and G10C C24G C49U cannot be ordered by yeast fitness: ≤ 0.5 for the first, ≤ 0.5 for the second.

G10C C24G C49G and G10C C22A C24G U53A G56C C62U cannot be ordered by yeast fitness: ≤ 0.5 for the first, ≤ 0.5 for the second.

Compared with G10C C22A C33A, G10A U19A A42G A65C is lower in yeast fitness: 0.538 for the first, ≤ 0.5 for the second.

G10C A57G A65U and G10A U16A G63A cannot be ordered by yeast fitness: ≤ 0.5 for the first, ≤ 0.5 for the second.

Compared with G10C A40U, G10A G39C C62U G63A A70U is lower in yeast fitness: 0.635 for the first, ≤ 0.5 for the second.

First: G10C C27A
Second: G10C A14G G39A A65U
The yeast fitness of the first is higher: 0.593 for the first, ≤ 0.5 for the second.

Compared with G10A U16A G38A U64C, G10C C22A C24G A70C is higher in yeast fitness: ≤ 0.5 for the first, 0.531 for the second.

G10C C27G A42C and G10A G38C C46A C62G C66U cannot be ordered by yeast fitness: ≤ 0.5 for the first, ≤ 0.5 for the second.

G10C C29U C49G G63C and G10C C27G U54C C61G cannot be ordered by yeast fitness: ≤ 0.5 for the first, ≤ 0.5 for the second.

G10A G23C C61G and G10C C30G A43U G68U cannot be ordered by yeast fitness: ≤ 0.5 for the first, ≤ 0.5 for the second.

G10A U35A G56A A65G C66U and G10C A40U G50A cannot be ordered by yeast fitness: ≤ 0.5 for the first, ≤ 0.5 for the second.

G10C C27G A42C C49A G67A and G10C A14G C22U A37G A40U C46A U54C cannot be ordered by yeast fitness: ≤ 0.5 for the first, ≤ 0.5 for the second.

G10C A14U G25A C27U U53C and G10C A15U A37U cannot be ordered by yeast fitness: ≤ 0.5 for the first, ≤ 0.5 for the second.

G10C A36G A57U and G10C C22A C24G A65U cannot be ordered by yeast fitness: ≤ 0.5 for the first, ≤ 0.5 for the second.

G10A G44A U54C C61U G67A and G10A G50A U59G C62A cannot be ordered by yeast fitness: ≤ 0.5 for the first, ≤ 0.5 for the second.

Going from G10A U16G to G10C C11U C49A, the yeast fitness falls from 0.611 to 0.562.

G10A G17A G39C A45C C49G and G10C C27G C61G cannot be ordered by yeast fitness: ≤ 0.5 for the first, ≤ 0.5 for the second.

First: G10C C27G A42C C66U
Second: G10C A14U U19A C22U U59G A65C
The yeast fitness of the first is higher: 0.534 for the first, ≤ 0.5 for the second.

First: G10A G25A G41C U54G C61U
Second: G10A G17A U35G A36G A40C A57C C62A
The yeast fitness of the first is higher: 0.551 for the first, ≤ 0.5 for the second.

First: G10A G23C C29U A36C C49G A70U
Second: G10C C11G C24G G48C
The yeast fitness of the first is higher: 0.542 for the first, ≤ 0.5 for the second.

Compared with G10A U19A A40C A42C, G10A U16A G38C G41C A65G is lower in yeast fitness: 0.541 for the first, ≤ 0.5 for the second.

G10C C11U C30G G48A U54A G68U and G10A G44C A65C G67A cannot be ordered by yeast fitness: ≤ 0.5 for the first, ≤ 0.5 for the second.

G10A U59C G68C and G10C C29A C31U G68C cannot be ordered by yeast fitness: ≤ 0.5 for the first, ≤ 0.5 for the second.

Going from G10C A20U C60G to G10A U53G C60A G68U A69C, the yeast fitness falls from 0.587 to ≤ 0.5.

G10C A36C G48A and G10A U35C A42C A43C cannot be ordered by yeast fitness: ≤ 0.5 for the first, ≤ 0.5 for the second.

First: G10A U26A G63A C66U
Second: G10C C27U G38A C46G
The yeast fitness of the first is lower: ≤ 0.5 for the first, 0.57 for the second.

G10C A15U A37U A45C U47C G52C and G10A U53A G58A G68U cannot be ordered by yeast fitness: ≤ 0.5 for the first, ≤ 0.5 for the second.

First: G10A G25C C49G
Second: G10A G18A C27G A37G G38A
The yeast fitness of the first is higher: 0.603 for the first, ≤ 0.5 for the second.

G10C C24G C55A and G10A U32C G63A cannot be ordered by yeast fitness: ≤ 0.5 for the first, ≤ 0.5 for the second.

Compared with G10C C22A U35C C60G C61U G63A, G10A G17A C66G is higher in yeast fitness: ≤ 0.5 for the first, 0.623 for the second.

First: G10A U32G C66A
Second: G10C A36G
The yeast fitness of the first is lower: ≤ 0.5 for the first, 0.663 for the second.

G10A U32G C34A and G10A U13A C24A C55G C62U cannot be ordered by yeast fitness: ≤ 0.5 for the first, ≤ 0.5 for the second.

Compared with G10C A43G G52C C62U G63A, G10C A14U G56A is lower in yeast fitness: 0.531 for the first, ≤ 0.5 for the second.

Compared with G10C A15C C29G G48A, G10A G39C is higher in yeast fitness: 0.643 for the first, 0.763 for the second.

G10C C11A A37C C49G C62U and G10C C27U C66G cannot be ordered by yeast fitness: ≤ 0.5 for the first, ≤ 0.5 for the second.

G10C A15G U35A G44A C61A U64C and G10C C29U C46A cannot be ordered by yeast fitness: ≤ 0.5 for the first, ≤ 0.5 for the second.

Going from G10C A14G C24A to G10C A37G G52A C55G, the yeast fitness rises from ≤ 0.5 to 0.567.

First: G10C C29G A42U G58A G63A G67A
Second: G10C A15G G58C
The yeast fitness of the first is lower: ≤ 0.5 for the first, 0.559 for the second.

G10C C11G U13A A36G C55U and G10A U35G A37U U47C G56C A69C cannot be ordered by yeast fitness: ≤ 0.5 for the first, ≤ 0.5 for the second.

For G10A U35G A37U U47C G56C U64C A69C, the yeast fitness was ≤ 0.5.
